Screening results as filed in PubChem.
TRPC6 activator – mouse TRPC6 channel activators, primary screen, cell-based, HEK293, membrane potential dye | HEK293-TRPC6 membrane potential dye fluorescence; stronger effect = higher value | B-score at 10 µM | 310,000 tested, 0.13% active | AID 2550, 2010;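 active = B-score of the integrated fluorescence ratio above library mean plus 3 SD, and starting fluorescence ratio within library mean plus 5 SD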;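 also: higher score means more depolarization so channel activation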
TRPC4 inh – inhibitors of mouse TRPC4 channel, primary screen, Fluo4 calcium, HEK293 TRPC4beta/mu-opioid cells; Short transient receptor potential channel 4 (Mus musculus), Q9QUQ5; DAMGO-evoked Fluo4 calcium flux; stronger effect = lower value; B-score at 10 µM; 300,000 tested, 0.39% active; AID 2247, 2010;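 active = B-score over 3 SD under the library average, no early fluorescence shift, positive overall ratio signal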
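test system = HEK293 cells with stable TRPC4beta plus mu-opioid receptor expression | detection = Fluo4 Ca2+ flux fluorescence | read-out = integrated fluorescence ratio relative to baseline, converted to per-well B score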
TRPC6 inhibitor – mouse TRPC6 channel inhibitors, primary screen, cell-based, HEK293, membrane potential dye. Short transient receptor potential channel 6 (Mus musculus), Q61143. ACh-evoked depolarization; stronger effect = lower value. B-score at 10 µM. 310,000 tested, 1.1% active. AID 2553, 2010;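 active = B-score under library mean minus 3 SD, initial fluorescence not abnormally high, positive integrated signal ratio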;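 also: B-score derived from integrated fluorescence ratio over the kinetic read; more negative B-score means stronger inhibition of depolarization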
TRPC4 potent – positive allosteric modulators of TRPC4, primary screen, cell-based, mouse TRPC4beta, HEK293 mu-opioid, Fluo-4 calcium; Short transient receptor potential channel 4 (Mus musculus), Q9QUQ5; DAMGO EC20, Fluo-4 Ca2+ flux; stronger effect = higher value; B-score at 10 µM; 310,000 tested, 0.42% active; AID 2227, 2009;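 active = B-score of calcium response area above 5 SD of library B-scores, with initial fluorescence ratio within 5 SD of library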;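 also: B-score of integrated fluorescence ratio over time as area under calcium response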
TRPC4 agonist – activators of mouse TRPC4 channel, primary screen, Fluo4 calcium, HEK293 TRPC4beta/mu-opioid cells; 310,000 tested, 0.49% active; B-score at 10 µM; Short transient receptor potential channel 4 (Mus musculus), Q9QUQ5; Fluo4 calcium fluorescence; stronger effect = higher value;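 active = B-score above 5 SD of library B-scores, and initial fluorescence ratio not above library mean plus 5 SD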;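 also: positive B-score marks a calcium rise read as TRPC4 activation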
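system = HEK293 cells stably co-expressing mouse TRPC4beta and mu-opioid receptor | schedule = Fluo4 dye loading 45 min at room temperature, 110 s recording | measure = B-scored integrated calcium fluorescence ratio | signal = Fluo4 calcium-sensitive dye fluorescence, kinetic, 1 Hz baseline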
Starred values were filed as active, the others as inactive; i = inactive; . = no result given. Rows were chosen to be rich in hits. Some 2.3% of all compounds tested hit in one or more screens of this group.

SMILES | TRPC6 activator | TRPC4 inh | TRPC6 inhibitor | TRPC4 potent | TRPC4 agonist
CCc1ccc(OC(C)C(=O)Nc2ccc(S(=O)(=O)Nc3nccs3)cc2)cc1 (stereo unspecified) | i | i | i | 12* | i
COc1ccc(C(=O)O)cc1S(=O)(=O)N(C)CCc1ccccn1 | i | i | i | i | 46*
O=C(Nc1ccc(Cl)c(Cl)c1)C1C2C=CC3(O2)C1C(=O)N(CCN1CCCCC1)C3C(=O)NC1CCCCC1 (stereo unspecified) | i | i | i | i | i
O=C1C(Cl)=C(Nc2ccccc2)C(=O)c2ccccc21 | i | i | i | i | i
Cc1onc(-c2ccccc2)c1C(=O)NNC(=S)NC(=O)c1ccc2c(c1)OCO2 | i | i | i | i | 79*
Cc1ccc2cccc(NC(=O)c3ccc(Br)o3)c2n1 | i | i | i | i | i
COc1ccc(Cl)cc1NC(=O)C1CCCN(S(C)(=O)=O)C1 (stereo unspecified) | i | i | i | i | i
CCOC(=O)CC1C(=O)NCCN1c1nc2ccc(C)cn2c(=O)c1/C=C1\SC(=S)N(C(C)CC)C1=O (stereo unspecified) | 61* | i | i | i | 62*
O=C(COC(=O)c1cccc([N+](=O)[O-])c1)c1ccc2c(c1)OCO2 | i | -7* | i | i | i
CCOC(=O)c1sc2nc(N3CCOCC3)c3c(c2c1N)CCN(C)C3 | i | i | -7* | i | i
CCN1CCCC1CNC(=O)c1csc2c1CCCC2 (stereo unspecified) | i | i | i | i | 79*
O=c1c(Cc2ccc(F)cc2)c(O)ccn1Cc1ccc(F)cc1 | i | i | i | i | i
CCN1CCN(c2cc(C)c3cc(NC(=O)c4ccc(C)c(C)c4)ccc3n2)CC1 | i | i | i | i | i
CC(=O)ONC(=Nc1ccccc1)c1nonc1N | i | i | i | i | i
Cc1ccc(CN2CCN(C(=O)c3ccncc3)CC2)cc1 | i | i | i | i | i
O=C(NCc1cccnc1)Nc1cccc(Cl)c1 | i | i | i | i | i
CCCCN(CC)S(=O)(=O)c1ccc(C(=O)Nc2nnc(-c3cccs3)o2)cc1 | i | i | i | i | 67*
CCOC(=O)/C(=N\Nc1ccccc1)P(=O)(c1ccccc1)c1ccccc1 | i | i | i | i | i
COc1ccc(C2Nc3ccc(Br)cc3C(c3ccccc3)N2CC(=O)O)cc1 (stereo unspecified) | i | i | i | i | i
CC(C)CCn1c(=O)c2ccccc2n2c(CCC(=O)NC3CCN(Cc4ccccc4)CC3)nnc12 | i | i | i | i | i
CCOC(=O)C(C)Sc1nc2c(c(=O)[nH]c(=O)n2C)n1Cc1ccc(Cl)cc1 (stereo unspecified) | i | -6* | i | i | i
COc1ccc(C(CNC(=O)c2cccc3cccnc23)N(C)C)cc1 (stereo unspecified) | i | -7* | i | i | 108*
CN(C)S(=O)(=O)N1CCC(CCCC2CCN(S(=O)(=O)N(C)C)CC2)CC1 | i | i | i | 23* | i
Cc1ccc(S(=O)(=O)NC(C(=O)Oc2cc3oc(=O)cc(C)c3cc2Cl)C(C)C)cc1 (stereo unspecified) | i | i | i | 15* | i
Nc1nc(N2CCCCC2)nc(N2CCCCC2)n1 | i | i | i | i | i
SMILES | TRPC6 activator | TRPC4 inh | TRPC6 inhibitor | TRPC4 potent | TRPC4 agonist
Cc1cc(-c2ccc(C)c(S(=O)(=O)N3CCN(C(=O)c4ccco4)CC3)c2)on1 | i | i | i | 45* | i
Cc1ccc(NC(=O)NCC(c2ccccc2)N(C)C)cc1 (stereo unspecified) | i | i | i | i | 46*
CCCCCc1c(O)nc(SCCN(CC)CC)[nH]c1=O | i | i | i | i | 46*
COc1ccc(NC(=S)Nn2cnnc2)cc1OC | i | i | i | i | i
Cc1cc(C)nc(/N=C(\N)Nc2cccc(OCc3ccccc3)c2)n1 | i | i | -5.4* | i | i
ClCC1NCC(c2ccccc2Cl)c2c1[nH]c1ccccc21 (stereo unspecified) | i | i | i | i | i
COc1ccc(Nc2c3c(nc4ccccc24)CCC3)c(OC)c1 | i | -5* | i | i | i
Cc1ccc(Cn2c(=N)c(C(=O)NC3CCCC3)cc3c(=O)n4ccccc4nc32)cc1 | i | i | i | 78* | 66*
CCOc1ccc(S(=O)(=O)N(C)c2ccc(OCC(=O)N3c4ccc(C)cc4C4CN(C)CCC43)cc2)cc1 (stereo unspecified) | i | i | i | i | i
CN(CC(=O)Nc1ccccc1Br)C(=O)CCCSc1nc2ccccc2[nH]1 | i | i | i | i | i
O=C1CCN(CCc2ccccc2)CCN1[C@H](COc1ccccc1)Cc1ccccc1 | i | . | i | i | 67*
CN1CCN(c2ccc(Cl)cc2NC(=O)c2ccc(S(=O)(=O)N3CCCCCC3)cc2)CC1 | i | i | i | i | i
N=c1c(C(=O)NCc2ccc(F)cc2)cc2c(=O)n3ccccc3nc2n1Cc1ccco1 | i | i | i | 15* | i
COc1ccc(-n2cc(CNCCc3ncc(C)[nH]3)c(-c3ccccc3Cl)n2)cc1 | i | i | i | i | 148*
COC(=O)CC(NC(=S)NC(=O)c1ccccc1)c1ccc(Br)cc1 (stereo unspecified) | i | i | i | 72* | i
COc1ccc(-c2[nH]c3ccccc3c2SCCNC(=O)c2ccccc2)cc1 | i | i | i | i | i
CCOC(=O)c1sc2ncnc(N3CCN(C(=O)OCC)CC3)c2c1C | i | i | i | i | i
CN1CCCC(OC(=O)c2cc(F)c(F)c(F)c2F)C1 (stereo unspecified) | i | i | i | i | i
Cc1cc(OCCCCn2ccnc2)cc(C)c1Cl | i | i | i | i | 141*
CC(C)(C)CNc1cc(N2CCCC2)ccc1[N+](=O)[O-] | i | i | i | i | i
CC(C)CCNCC(O)CON=C1c2ccccc2-c2ccccc21 (stereo unspecified) | i | i | i | i | 66*
COc1ccc(C)cc1S(=O)(=O)Nc1ccc2c(c1)N(C(C)=O)CCC2 | i | i | i | i | i
